# Results of several laboratories.
# Lines come from different studies, so protocols differ.
# Target: Mitogen-activated protein kinase 8 (MAPK8, Homo sapiens, UniProt P45983)
SMILES,assay,conditions,endpoint,value
O=c1[nH]c2ccccc2n1C1CCN(Cc2ccc(-c3[nH]c4cc5ncnc5cc4nc3-c3ccccc3)cc2)CC1,cell-free assay,0.5 µM,remaining signal,89.6%
Cn1cc(-c2cccc(N3CCc4c(sc5c4CC(C)(C)C5)C3=O)c2CO)cc(Nc2ccncn2)c1=O,"enzyme activity, inhibitor",1 µM,inhibition,1%
CC(C)(C)c1cc(C=C(C#N)C#N)cc(Br)c1O,"enzyme activity, inhibitor",0.5 µM,remaining activity,90.4%
Cc1nn(C)cc1-c1nc2c(N3CCN(Cc4ccc(Cl)cc4)CC3)c(Cl)cnc2[nH]1,"binding, competition with immobilised ligand",1 µM,remaining binding,93%
Nc1ncc(-c2nc(N3CCOCC3)nc(N3CCOCC3)n2)c(C(F)F)n1,"binding, competition with immobilised ligand",10 µM,remaining binding,86%
C#Cc1n[nH]c2c(-c3cn(C(C)c4ccccn4)c(=O)[nH]c3=O)cc(F)cc12 (centres unmarked),"enzyme activity, inhibitor",1 µM,inhibition,-4.2%
Cn1cc(-c2cc(F)cc(N3CCn4c(cc5c4CCCC5)C3=O)c2CO)cc(Nc2ccc(N3CCN(C4COC4)CC3)cn2)c1=O,"enzyme activity, inhibitor",0.1 µM,inhibition,-1%
Cn1cncc1[C@](O)(COc1ccc(C#N)cc1-c1ccc(OC(F)(F)F)cc1)c1ccc(C#N)cc1,"cell-free assay, competition with immobilised ligand",1 µM,remaining binding,100%
C#Cc1n[nH]c2c(-c3cn([C@@H](C)c4ccccc4)c(=O)[nH]c3=O)cc(F)cc12,"enzyme activity, inhibitor",0.1 µM,inhibition,1.5%
COc1ncccc1-c1cnn2ccc(N3CCN(C(=O)OC(C)C)CC3)nc12,"binding, competition with immobilised ligand",1 µM,remaining binding,100%
N#CC1(c2ccccn2)CCN(Cc2cc(C(=O)O)c(=O)n3ccccc23)CC1,"cell-free assay, competition with immobilised ligand",1 µM,remaining binding,85%
